# The list is not random: actives were taken first. Their share in the collection is about 2.9%.
# MEKK2 WT-MEK5: modulators of MEK5 binding to wildtype MEKK2, primary screen, biochemical, multiplex bead flow cytometry, Alexa488-MEK5; Mitogen-activated protein kinase kinase kinase 2 (Homo sapiens), Q9Y2U5; Alexa488-MEK5 binding to MEKK2 WT; actives lie on both sides; binding response (% of control), % at 10 µM; actives 1.1% (n = 290,000); AID 1531, 2009; in the data active = binding response below about 67% or above about 130%
# MEKK3 PB1 HTS: modulators of MEKK3-MEK5 PB1 binding, primary screen, biochemical, wildtype MEKK3, multiplex bead flow cytometry, Alexa488-MEK5; bead-based flow cytometry, Alexa488-MEK5 binding to MEKK3; actives lie on both sides; 0 = blocked by unlabeled MEK5, 100 = vehicle; actives 1.4% (n = 290,000); AID 1529, 2009; binding response (% of control), % at 10 µM;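 active = binding response more than 3 SD above or below the average of its plate-row segment, actives on both sides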;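 also: Alexa488 bead fluorescence after subtracting the streptavidin-only scavenger bead signal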
# Target sequence (Q99759 whole entry, looked up): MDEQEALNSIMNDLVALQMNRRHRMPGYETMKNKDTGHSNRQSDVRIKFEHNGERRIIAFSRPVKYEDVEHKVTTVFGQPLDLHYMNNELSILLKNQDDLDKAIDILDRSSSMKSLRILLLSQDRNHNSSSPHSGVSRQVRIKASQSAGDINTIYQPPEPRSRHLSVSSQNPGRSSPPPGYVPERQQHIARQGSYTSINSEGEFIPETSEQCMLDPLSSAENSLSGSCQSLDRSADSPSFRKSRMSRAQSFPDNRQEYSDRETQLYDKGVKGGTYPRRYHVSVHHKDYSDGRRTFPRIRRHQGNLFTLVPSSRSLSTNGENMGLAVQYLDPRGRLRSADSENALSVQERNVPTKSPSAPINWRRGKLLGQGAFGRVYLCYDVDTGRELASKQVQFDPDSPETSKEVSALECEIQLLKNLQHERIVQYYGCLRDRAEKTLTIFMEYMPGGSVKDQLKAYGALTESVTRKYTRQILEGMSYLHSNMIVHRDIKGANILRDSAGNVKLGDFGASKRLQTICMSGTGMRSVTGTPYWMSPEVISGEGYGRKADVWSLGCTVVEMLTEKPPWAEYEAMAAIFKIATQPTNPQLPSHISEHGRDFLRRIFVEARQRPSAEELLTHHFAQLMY
# Dynein cargo inh: inhibitors of GR-EGFP nuclear translocation, primary screen, dynein cargo transport inhibitor project, imaging, high-content, 3617.4 mouse cells; test concentration mostly 20 µM; stimulated with dexamethasone, 1 µM; active compounds read low; z-score, hits read low; actives 0.47% (n = 220,000); AID 1381, 2008;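 active = plate z-score of nuclear minus cytoplasmic receptor signal below a set negative limit, without overly bright fluorescence or cell loss, cut at about -3.5 in these data, passing the limit was not always enough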;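 also: z-score of nuclear minus cytoplasmic ring GR-EGFP intensity difference per well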
#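 Buffer or medium: tetracycline-free induction medium containing charcoal-stripped FBS / Reagent: dexamethasone agonist, 1.0 µM final, for 30 min / Technique: automated 10x imaging of fixed Hoechst-stained cells / Times: induction 48 h, compound 1 h, agonist 30 min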
# MEKK2 mut-MEK5: MEK5 binding signal on mutant MEKK2 PB1, primary screen, biochemical, multiplex bead flow cytometry, Alexa488-MEK5. Alexa488-MEK5 binding to MEKK2 mutant. percent response, % at 10 µM. actives 0.35% (n = 290,000). AID 1530, 2009; in the data active = percent response above about 24%, passing the limit was not always enough
# ATG4B inhibitor: ATG4B protease inhibitors, primary screen, biochemical, fluorescence, uHTS | Cysteine protease ATG4B (Homo sapiens), Q9Y4P1 | ATG4B cleavage of LC3-PLA2, NBD-HPC fluorescence, 1 h | inhibition, % at 8.33 µM | actives 0.51% (n = 340,000); in the data active = inhibition above about 40%
# Beta2AR agonist: beta2AR agonists driving receptor internalization, primary screen, cell-based, FAP fluorogen, flow cytometry. actives 0.43% (n = 340,000). Am2.2-beta2AR cells. Beta-2 adrenergic receptor (Homo sapiens), P07550. response, % (concentration not given with the values);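 active = response above a set limit, near 3 SD of response in nonfluorescent compounds, cut at about 42% in these data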
# Beta2AR ag CP1: beta2AR agonists via receptor internalization, confirmation, cell-based, FAP fluorogen, flow cytometry, single point, cherry pick 1; shares compounds with Beta2AR agonist; Am2.2-beta2AR cells, FAP surface receptor; active compounds read low; percent response (surface receptor), % at 10 µM; actives 25% (n = 1,100);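 active = surface receptor percent response at or below 58%, roughly 3 SD from nonfluorescent compounds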
# FAP fluor counter: flagged in Am2.2 fluorescence counterscreen for beta-2AR agonists; Am2.2 cells, FAP fluorogen flow cytometry; active compounds read low; calls only at 10 µM; 1,100 tested, under 10 active; shares compounds with Beta2AR agonist; AID 588765;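 active = percent response below a set limit in fluorescence channel 1 and below 50% in channel 8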
# The depositor's hits bear a star; i = inactive; nt = not tested or not shown.
SMILES,MEKK2 WT-MEK5,MEKK3 PB1 HTS,Dynein cargo inh,MEKK2 mut-MEK5,ATG4B inhibitor,Beta2AR agonist,Beta2AR ag CP1,FAP fluor counter
O=C(c1ccc(-c2nnc(Nc3ccccc3)c3ccccc23)cc1)N1C[C@H]2C[C@H](C1)c1cccc(=O)n1C2,104,104,-0.27,7,1,7,79,i
Cc1cc(C)cc(NC(=O)C(OC(=O)c2ccc(NC(=O)CC#N)cc2)c2ccccc2)c1 (stereo not drawn),nt,nt,nt,nt,12,7,nt,nt
Cc1ccc(NC(=O)CCNS(=O)(=O)c2ccc3[nH]c(=O)oc3c2)c(Cl)c1,97,97,nt,0,2,2,nt,nt
O=C(COc1ccc(S(=O)(=O)N2CCCC2)cc1Cl)Nc1ccc2c(c1)OCO2,97,101,-0.4,0,-18,-2,118,i
COc1ccc(NC(=S)N2CCN(c3ncccn3)CC2)c(OC)c1,94,97,-0.36,-16,0,3,nt,nt
O=C(Cn1nnc(-c2ccccc2)n1)Nc1ccccc1N1CCOCC1,92,93,1.8,-3,-3,-19,43*,i
O=C(OCc1c(F)cccc1Cl)c1cnc2ccccc2n1,100,102,nt,-1,4,46*,108,i
COc1cc2c(cc1OC)CN(C(=O)c1oc3ccccc3c1C)CC2,97,99,nt,-5,-3,6,nt,nt
COc1cc(OC)cc(C(=O)NCc2n[nH]c(=S)n2-c2ccccc2)c1,96,98,2.4,-2,2,-5,nt,nt
CC(=O)c1ccc(N2CCC(c3cc(-c4ccc(Cl)cc4Cl)n[nH]3)CC2)c([N+](=O)[O-])c1,108,103,-0.63,-1,-13,0,nt,nt
CCN(CCn1cccn1)C(=O)c1cccc(OC2CCN(S(C)(=O)=O)CC2)c1,102,102,nt,13,6,-4,nt,nt
COCCCNC(=O)C1C2C=CC3(CN(Cc4ccc(C)cc4)C(=O)C13)O2 (stereo not drawn),109,105,4,9,4,3,nt,nt
Cc1ccccc1C(=O)OC1CCCN(C)C1 (stereo not drawn),104,103,nt,5,-3,49*,90,i
CCCCN(C)CCNC(=O)c1cc(-c2cccnc2)nc2ccc(S(=O)(=O)N3CCC(C)CC3)cc12,136*,103,nt,14,-2,46*,98,i
Cc1cc(S(=O)(=O)N2CCOCC2)ccc1OCC(=O)Nc1ccc(F)c(Cl)c1,97,97,nt,-4,6,0,112,i
COc1ccc(NC(=O)C2CCC(CNS(=O)(=O)c3cccs3)CC2)cc1OC (stereo not drawn),97,98,1.6,-1,-7,-6,nt,nt
CCCN1CCC(N(CCc2ccccc2)Cc2ccccc2)CC1,119,106,nt,12,-2,2,nt,nt
O=C(Nc1cccc(C(=O)N2CCN(Cc3ccccc3)CC2)c1)c1ccccc1,91,93,2.4,-3,-7,-2,nt,nt
COc1cccc(OCc2nnc(-c3cccs3)o2)c1,104,109,-0.52,-1,nt,50*,58*,i
Cc1cccc2c(C(=O)O)c3cccc(C)c3nc12,nt,nt,nt,nt,-6,-1,nt,nt
COc1ccc(/C=N/NC(=S)Nc2cc(S(=O)(=O)N3CCOCC3)ccc2N2CCOCC2)cc1O,89,85,-0.62,-4,-12,4,nt,nt
c1ccc2[nH]c(Cn3nnc4ccccc43)nc2c1,nt,nt,nt,nt,10,-9,nt,nt
OC(CNCc1ccccc1)c1ccccc1 (stereo not drawn),99,96,2.5,-2,-11,-5,110,i
Cc1ncc(CN2CCCC(C(=O)Nc3ccc(-c4cccc(F)c4)cc3)C2)s1 (stereo not drawn),107,99,nt,3,-8,51*,25*,i
O=c1cccccc1NN=C1CCCCC1,101,96,0.56,5,12,3,nt,nt
SMILES,MEKK2 WT-MEK5,MEKK3 PB1 HTS,Dynein cargo inh,MEKK2 mut-MEK5,ATG4B inhibitor,Beta2AR agonist,Beta2AR ag CP1,FAP fluor counter
COc1ccc(CNc2cc(NCCCO)c([N+](=O)[O-])c3nonc23)cc1,102,104,-0.58,4,1,-33,nt,nt
COc1ccccc1CNCC(O)Cn1c2ccccc2c2ccccc21 (stereo not drawn),120,90,2,0,10,55*,111,i
O=C(c1ccncc1)N1CCc2ccccc2C1,98,101,nt,-3,0,5,nt,nt
Cc1ccc(Cl)cc1N1CCN(C(=O)Cc2c(C(=O)O)[nH]c3ccc(Cl)cc23)CC1,107,106,-0.42,5,32,75*,113,i
Cn1cnc([N+](=O)[O-])c1NC(C)(C)C,105,104,0.9,3,2,1,nt,nt
Cc1ccccc1NC(=O)Cc1nnc(SCC(=O)NC2CCCCC2)n1C,100,102,nt,5,-16,-4,nt,nt
CCOc1cc(N2CCOCC2)c(OCC)cc1NC(=O)c1cc(S(=O)(=O)N2CCOCC2)ccc1C,nt,nt,nt,nt,0,0,nt,nt
Cc1ccc(NC(=O)CCN2C(=O)c3cccc4cccc(c34)C2=O)cc1,94,99,0.13,-3,-8,14,nt,nt
CC(OC(=O)CCc1nc2ccccc2[nH]c1=O)c1ccccc1 (stereo not drawn),103,112,-0.21,-2,-5,-3,nt,nt
Cc1ccc(-c2nnc(SCc3nc4ccccc4[nH]3)n2Cc2ccco2)cc1,nt,nt,-0.43,nt,-7,-32,106,i
CC(=O)N1CCOc2ccc(S(=O)(=O)Nc3ccc(C)cn3)cc21,105,105,nt,6,0,2,nt,nt
CC(C)(C)C1CCC(C(=O)Nc2ccccc2)CC1 (stereo not drawn),99,99,-0.83,-2,7,51*,64,i
CCCN(CC(=O)Nc1ccccc1OC)CC(=O)c1c(N)n(Cc2ccccc2)c(=O)n(C)c1=O,nt,nt,nt,nt,3,6,nt,nt
FC(F)(F)c1cc(-c2ccco2)nc(NCc2ccccc2)n1,85,94,-0.66,-6,37,2,nt,nt

# Bioassay records deposited in PubChem by several laboratories.
